Measured values reported in ChEMBL document CHEMBL4842318, “A γ-lactam siderophore antibiotic effective against multidrug-resistant Pseudomonas aeruginosa, Klebsiella pneumoniae, and Acinetobacter spp” (Eur J Med Chem, 2021).
≈ marks a conversion by molar mass, not a printed value.

Columns and labels:
[1] = Plasma concentration in SC dosed CD-1 mouse treated four times at 6 hrs interval measured after 4 hrs; assay type: ADME, organism-based
Outline: (§1)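 CD-1 mice dosed SC at 50 mg/kg. Plasma sampled at 0.167 to 24 h, three individual mice per time point, reported as mean and SD in ng/mL.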

[2] = system: Acinetobacter baumannii; experiment: Antibacterial activity against carbapenem resistant Acinetobacter baumannii isolate PR-399 assessed as inhibition of bacterial growth at 1:1 compound to sulbactam concentration by microdilution method; assay type: functional
Outline: (§2)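 Iron-depleted (Chelex-treated) cation-adjusted Mueller-Hinton broth microdilution; inoculum 6 × 10^4 cfu/mL. Test agent and sulbactam mixed 1:1 by mass and serially 2-fold diluted together. MIC in μg/mL.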

[3] = system: Pseudomonas aeruginosa; experiment: Antibacterial activity against wild type Pseudomonas aeruginosa isolate PR-567 assessed as inhibition of bacterial growth by microdilution method; assay type: functional
Outline: (§3)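 Broth microdilution MIC in iron-depleted (Chelex resin-treated) cation-adjusted Mueller-Hinton broth, following the protocol used for siderophore-containing antibiotics. Inoculum was lowered to 6 × 10^4 cfu/mL.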

[4] = Antibacterial activity against carbapenem susceptible Acinetobacter nosocomialis isolate PR-412 assessed as inhibition of bacterial growth in presence of 20 ug/ml sulbactam by microdilution method; assay type: functional; details: dose 20 µg/ml
Outline: (§4)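 MIC by broth microdilution using iron-depleted (Chelex-treated) cation-adjusted Mueller-Hinton broth and 6 × 10^4 cfu/mL inoculum. Compound serially diluted with sulbactam held constant at 20 μg/mL.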

[5] = system: Acinetobacter baumannii; experiment: Antibacterial activity against carbapenem resistant Acinetobacter baumannii isolate PR-326 assessed as inhibition of bacterial growth at 1:1 compound to sulbactam concentration by microdilution method; assay type: functional; outline: as §2
[6] = Antibacterial activity against carbapenem susceptible Acinetobacter nosocomialis isolate PR-491 assessed as inhibition of bacterial growth at 1:1 compound to sulbactam concentration by microdilution method; assay type: functional
Outline: (§5)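 Broth microdilution MIC in Chelex-treated, iron-depleted cation-adjusted Mueller-Hinton broth, inoculum 6 × 10^4 cfu/mL. Compound and sulbactam combined 1:1 by mass in a 2-fold dilution series.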

[7] = system: Acinetobacter baumannii; experiment: Antibacterial activity against carbapenem susceptible Acinetobacter baumannii isolate PR-434 assessed as inhibition of bacterial growth in presence of 20 ug/ml sulbactam by microdilution method; assay type: functional; details: dose 20 µg/ml; outline: as §4
[8] = biological target: PDE3A (Homo sapiens, UniProt Q14432); experiment: Inhibition of PDE3A (unknown origin) at 30 uM
PDE3A, sequence (Q14432 whole entry): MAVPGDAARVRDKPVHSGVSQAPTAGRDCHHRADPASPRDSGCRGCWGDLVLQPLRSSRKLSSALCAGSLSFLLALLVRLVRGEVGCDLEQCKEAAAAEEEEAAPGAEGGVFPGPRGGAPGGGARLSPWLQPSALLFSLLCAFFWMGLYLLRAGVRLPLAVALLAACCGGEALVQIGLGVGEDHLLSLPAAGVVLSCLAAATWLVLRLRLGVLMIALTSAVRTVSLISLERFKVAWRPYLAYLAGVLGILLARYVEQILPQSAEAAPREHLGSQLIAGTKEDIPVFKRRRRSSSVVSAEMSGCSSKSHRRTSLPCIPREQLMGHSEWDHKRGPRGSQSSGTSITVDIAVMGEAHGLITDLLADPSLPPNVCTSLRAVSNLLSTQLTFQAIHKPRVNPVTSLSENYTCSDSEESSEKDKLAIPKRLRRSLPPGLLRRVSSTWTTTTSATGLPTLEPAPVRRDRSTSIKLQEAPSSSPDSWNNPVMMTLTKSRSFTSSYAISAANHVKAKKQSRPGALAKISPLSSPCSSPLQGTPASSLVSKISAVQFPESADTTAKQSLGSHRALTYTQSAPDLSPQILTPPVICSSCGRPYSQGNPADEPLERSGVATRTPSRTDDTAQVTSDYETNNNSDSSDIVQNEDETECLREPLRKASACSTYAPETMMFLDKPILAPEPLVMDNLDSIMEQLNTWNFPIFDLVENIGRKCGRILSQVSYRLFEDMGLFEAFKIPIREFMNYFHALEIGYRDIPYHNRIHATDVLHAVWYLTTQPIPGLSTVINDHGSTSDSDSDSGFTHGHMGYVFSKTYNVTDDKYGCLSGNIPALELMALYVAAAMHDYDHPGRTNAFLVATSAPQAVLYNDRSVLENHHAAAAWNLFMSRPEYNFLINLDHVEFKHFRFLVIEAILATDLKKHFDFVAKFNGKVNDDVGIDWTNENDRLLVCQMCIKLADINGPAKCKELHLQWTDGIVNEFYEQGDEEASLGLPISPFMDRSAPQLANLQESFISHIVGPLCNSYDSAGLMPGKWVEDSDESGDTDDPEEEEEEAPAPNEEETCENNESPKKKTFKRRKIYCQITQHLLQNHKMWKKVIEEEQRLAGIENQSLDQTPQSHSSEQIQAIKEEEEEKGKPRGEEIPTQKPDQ

[9] = system: Acinetobacter baumannii; experiment: Antibacterial activity against carbapenem resistant Acinetobacter baumannii isolate PR-325 assessed as inhibition of bacterial growth at 1:1 compound to sulbactam concentration by microdilution method; assay type: functional; outline: as §2
[10] = Metabolic stability in human microsomes assessed as half life; assay type: ADME, Microsome
[11] = Antibacterial activity against carbapenem susceptible Acinetobacter nosocomialis isolate PR-491 assessed as bacterial growth inhibition by microdilution method; assay type: functional; outline: as §3
[12] = system: Pseudomonas aeruginosa; experiment: Antibacterial activity against Pseudomonas aeruginosa isolate PR-564 leucine at 533 residue assessed as inhibition of bacterial growth by microdilution method; assay type: functional
Outline: (§6)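 Broth microdilution in Chelex-treated, iron-depleted cation-adjusted Mueller-Hinton broth, following the protocol used for siderophore-containing antibiotics; inoculum lowered to 6 × 10^4 cfu/mL; MIC read as growth inhibition, in μg/mL.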

[13] = biological target: T1, CYP2C8 (Homo sapiens, UniProt P10632); experiment: Inhibition of CYP2C8 (unknown origin) at 100 uM; assay type: ADME
T1 sequence (P10632 whole entry): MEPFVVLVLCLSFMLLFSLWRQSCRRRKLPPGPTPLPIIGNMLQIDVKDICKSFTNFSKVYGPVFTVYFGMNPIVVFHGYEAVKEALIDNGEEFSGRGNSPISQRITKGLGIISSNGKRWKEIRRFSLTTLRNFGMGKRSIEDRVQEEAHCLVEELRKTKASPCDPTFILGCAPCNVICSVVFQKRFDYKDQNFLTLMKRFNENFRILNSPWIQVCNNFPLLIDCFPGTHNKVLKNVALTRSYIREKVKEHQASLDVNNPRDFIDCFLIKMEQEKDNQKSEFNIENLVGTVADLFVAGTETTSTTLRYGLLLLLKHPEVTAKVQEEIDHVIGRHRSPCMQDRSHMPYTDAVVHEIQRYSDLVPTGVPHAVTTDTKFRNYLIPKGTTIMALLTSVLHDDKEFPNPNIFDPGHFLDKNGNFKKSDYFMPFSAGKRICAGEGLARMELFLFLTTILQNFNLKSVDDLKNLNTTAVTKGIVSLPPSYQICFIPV

[14] = system: Acinetobacter baumannii; experiment: Antibacterial activity against carbapenem resistant Acinetobacter baumannii isolate PR-399 assessed as inhibition of bacterial growth in presence of 20 ug/ml sulbactam by microdilution method; assay type: functional; details: dose 20 µg/ml
[15] = Antibacterial activity against carbapenem susceptible Acinetobacter nosocomialis isolate PR-365 assessed as inhibition of bacterial growth in presence of 20 ug/ml sulbactam by microdilution method; assay type: functional; details: dose 20 µg/ml; outline: as §4
[16] = Plasma concentration in SC dosed CD-1 mouse treated four times at 6 hrs interval measured after 0.5 hrs; assay type: ADME, organism-based; outline: as §1
[17] = system: Acinetobacter baumannii; experiment: Antibacterial activity against carbapenem resistant Acinetobacter baumannii isolate PR-342 assessed as inhibition of bacterial growth in presence of 20 ug/ml sulbactam by microdilution method; assay type: functional; details: dose 20 µg/ml
[18] = Plasma concentration in SC dosed CD-1 mouse treated four times at 6 hrs interval measured after 1 hrs; assay type: ADME, organism-based; outline: as §1
[19] = system: Acinetobacter baumannii; experiment: Antibacterial activity against carbapenem resistant Acinetobacter baumannii isolate PR-351 assessed as bacterial growth inhibition by microdilution method; assay type: functional; outline: as §6
[20] = system: Acinetobacter baumannii; experiment: Antibacterial activity against carbapenem resistant Acinetobacter baumannii isolate PR-459 assessed as bacterial growth inhibition by microdilution method; assay type: functional; outline: as §6
[21] = Antibacterial activity against carbapenem susceptible Acinetobacter nosocomialis isolate PR-362 assessed as inhibition of bacterial growth at 1:1 compound to sulbactam concentration by microdilution method; assay type: functional; outline: as §5
[22] = system: Acinetobacter baumannii; experiment: Antibacterial activity against carbapenem resistant Acinetobacter baumannii isolate PR-401 assessed as inhibition of bacterial growth in presence of 20 ug/ml sulbactam by microdilution method; assay type: functional; details: dose 20 µg/ml
[23] = system: Acinetobacter baumannii; experiment: Antibacterial activity against panel of 198 clinical isolates Acinetobacter baumannii assessed as inhibition of bacterial growth by microdilution method; assay type: functional
[24] = system: Pseudomonas aeruginosa; experiment: Antibacterial activity against wild type Pseudomonas aeruginosa isolate PR-636 leucine at 533 residue assessed as inhibition of bacterial growth by microdilution method; assay type: functional; outline: as §3
[25] = system: Acinetobacter baumannii; experiment: Antibacterial activity against carbapenem resistant Acinetobacter baumannii isolate PR-314 assessed as bacterial growth inhibition by microdilution method; assay type: functional; outline: as §6
[26] = system: Acinetobacter baumannii; experiment: Antibacterial activity against carbapenem resistant Acinetobacter baumannii isolate PR-380 assessed as inhibition of bacterial growth in presence of 20 ug/ml sulbactam by microdilution method; assay type: functional; details: dose 20 µg/ml
[27] = Antibacterial activity against carbapenem susceptible Acinetobacter nosocomialis isolate PR-365 assessed as inhibition of bacterial growth at 1:1 compound to sulbactam concentration by microdilution method; assay type: functional; outline: as §5
[28] = system: Acinetobacter baumannii; experiment: Antibacterial activity against carbapenem resistant Acinetobacter baumannii isolate PR-380 assessed as bacterial growth inhibition by microdilution method; assay type: functional; outline: as §6
[29] = system: Acinetobacter baumannii; experiment: Antibacterial activity against carbapenem resistant Acinetobacter baumannii isolate PR-342 assessed as inhibition of bacterial growth at 1:1 compound to sulbactam concentration by microdilution method; assay type: functional; outline: as §2
[30] = system: Acinetobacter baumannii; experiment: Antibacterial activity against carbapenem resistant Acinetobacter baumannii isolate PR-387 assessed as inhibition of bacterial growth in presence of 20 ug/ml sulbactam by microdilution method; assay type: functional; details: dose 20 µg/ml
[31] = system: Acinetobacter baumannii; experiment: Antibacterial activity against carbapenem resistant Acinetobacter baumannii isolate PR-319 assessed as bacterial growth inhibition by microdilution method; assay type: functional; outline: as §6

`CC(C)(O/N=C(\C(=O)N[C@H]1CN2CC(C(=O)NCCN3C(=O)c4cc(O)c(O)cc4C3=O)=C(C(=O)O)N2C1=O)c1nc(N)sc1Cl)C(=O)O` showed a concentration at 4 h [1] of 1340 ng/mL, an MIC [2] of 16 µg/mL and an MIC [3] of at most 0.25 µg/mL. The MIC [4] was at most 0.25 µg/mL, the MIC [5] was 2 µg/mL and the MIC [6] was 0.5 µg/mL. For the same compound, the MIC [7] was at most 0.25 µg/mL, the inhibition at 30 µM [8] was over 50% and the MIC [9] was over 16 µg/mL. For the same compound, the t1/2 [10] was over 1 h, the MIC [11] was over 16 µg/mL and the MIC [12] was over 16 µg/mL. For the same compound, the inhibition at 100 µM [13] was 50%, the MIC [14] was at most 0.25 µg/mL and the MIC [15] was at most 0.25 µg/mL. For the same compound, the concentration at 0.5 h [16] was 16200 ng/mL, the MIC [17] was over 16 µg/mL and the concentration at 1 h [18] was 3280 ng/mL. It also gave an MIC [19] of over 16 µg/mL, an MIC [20] of 16 µg/mL and an MIC [21] of at most 0.25 µg/mL. For the same compound, the MIC [22] was at most 0.25 µg/mL, the MIC50 [23] was 0.5 µg/mL (≈ 0.693 µM) and the MIC90 [23] was over 16 µg/mL. For the same compound, the MIC [24] was over 16 µg/mL, the MIC [25] was over 16 µg/mL and the MIC [26] was at most 0.25 µg/mL. It also gave an MIC [27] of at most 0.25 µg/mL, an MIC [28] of over 16 µg/mL and an MIC [29] of over 16 µg/mL. For the same compound, the MIC [30] was at most 0.25 µg/mL and the MIC [31] was over 16 µg/mL.
